{
  "source": "ChEMBL document CHEMBL1138351",
  "about": "“Small, potent, and selective diaryl phosphonate inhibitors for urokinase-type plasminogen activator with in vivo antimetastatic properties” (J Med Chem, 2007)",
  "key": {"[1]": {"species_on_record": "Homo sapiens", "assay": "Selectivity index, ratio of IC50 for human plasmin to IC50 for human uPA", "outline": "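Selectivity index is IC50(plasmin)/IC50(uPA). Plasmin: human plasma-derived, about 5 mU, 580 µM S-2366, Tris pH 7.4. uPA: human, about 1 mU, 250 µM S-2444, 50 mM Tris pH 8.8. Both had 15 min preincubation at 37 °C, 405 nm initial rates in duplicate, and a four-parameter logistic fit.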"}, "[2]": {"target": "Tissue-type plasminogen activator (Homo sapiens, UniProt P00750)", "sequence (P00750 whole entry)": "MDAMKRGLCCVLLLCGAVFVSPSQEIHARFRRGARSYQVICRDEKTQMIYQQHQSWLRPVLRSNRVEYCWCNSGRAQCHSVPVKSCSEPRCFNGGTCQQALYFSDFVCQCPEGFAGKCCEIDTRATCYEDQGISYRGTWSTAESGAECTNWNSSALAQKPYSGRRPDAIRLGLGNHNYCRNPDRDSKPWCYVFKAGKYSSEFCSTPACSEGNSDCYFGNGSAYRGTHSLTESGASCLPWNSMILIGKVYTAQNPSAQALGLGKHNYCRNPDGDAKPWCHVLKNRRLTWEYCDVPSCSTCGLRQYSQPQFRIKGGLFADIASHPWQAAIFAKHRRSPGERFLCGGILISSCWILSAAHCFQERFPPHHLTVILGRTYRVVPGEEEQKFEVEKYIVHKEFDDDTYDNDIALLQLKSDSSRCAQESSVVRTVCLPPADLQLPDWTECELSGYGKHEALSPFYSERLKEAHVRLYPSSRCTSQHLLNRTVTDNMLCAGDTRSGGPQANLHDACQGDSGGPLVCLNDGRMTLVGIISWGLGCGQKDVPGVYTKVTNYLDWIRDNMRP", "assay": "Inhibition of human recombinant tPA"}, "[3]": {"species_on_record": "Homo sapiens", "assay": "Selectivity index, ratio of IC50 for human recombinant tPA to IC50 for human uPA"}, "[4]": {"target": "Plasminogen (Homo sapiens, UniProt P00747)", "sequence (P00747 97-580 limits assumed)": "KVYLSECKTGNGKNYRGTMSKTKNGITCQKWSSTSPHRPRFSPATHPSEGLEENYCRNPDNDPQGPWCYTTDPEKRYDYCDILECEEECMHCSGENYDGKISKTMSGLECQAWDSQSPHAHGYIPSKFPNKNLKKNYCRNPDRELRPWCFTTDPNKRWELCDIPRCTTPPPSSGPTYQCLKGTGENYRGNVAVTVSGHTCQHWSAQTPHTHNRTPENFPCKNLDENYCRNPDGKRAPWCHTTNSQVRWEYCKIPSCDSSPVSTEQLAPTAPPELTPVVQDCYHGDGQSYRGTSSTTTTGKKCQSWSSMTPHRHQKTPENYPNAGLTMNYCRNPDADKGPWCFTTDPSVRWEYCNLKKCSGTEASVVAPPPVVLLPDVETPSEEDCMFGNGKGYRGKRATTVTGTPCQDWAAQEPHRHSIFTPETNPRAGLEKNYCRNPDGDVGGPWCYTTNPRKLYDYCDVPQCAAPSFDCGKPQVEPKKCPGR", "sequence (P00747 581-810 limits assumed)": "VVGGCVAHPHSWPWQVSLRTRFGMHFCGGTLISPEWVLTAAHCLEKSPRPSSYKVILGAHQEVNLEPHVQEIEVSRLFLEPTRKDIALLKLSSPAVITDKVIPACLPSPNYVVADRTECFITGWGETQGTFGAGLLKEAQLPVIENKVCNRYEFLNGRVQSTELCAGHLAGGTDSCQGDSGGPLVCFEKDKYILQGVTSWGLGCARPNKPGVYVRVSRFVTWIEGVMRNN", "assay": "Inhibition of human plasmin", "outline": "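Plasmin from human plasma at about 5 mU was preincubated with inhibitor (0–250 µM final) for 15 min at 37 °C. Substrate was S-2366 at 580 µM in Tris pH 7.4. Initial rate was read at 405 nm, in duplicate. IC50 came from a four-parameter logistic fit.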"}, "[5]": {"target": "T1, Prothrombin (Homo sapiens, UniProt P00734)", "assay": "Inhibition of human thrombin", "outline": "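Human plasma thrombin was assayed at 37 °C in Tris pH 8.3. […] Initial rate was read at 405 nm, in duplicate. IC50 was obtained from a four-parameter logistic fit.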"}, "[6]": {"target": "T2, Coagulation factor X (Homo sapiens, UniProt P00742)", "T2 sequence (P00742 41-179 limits assumed)": "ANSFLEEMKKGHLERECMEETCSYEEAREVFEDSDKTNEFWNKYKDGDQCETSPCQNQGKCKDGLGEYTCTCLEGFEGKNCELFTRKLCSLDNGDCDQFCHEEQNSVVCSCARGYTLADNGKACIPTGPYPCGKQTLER", "T2 sequence (P00742 235-488 limits assumed)": "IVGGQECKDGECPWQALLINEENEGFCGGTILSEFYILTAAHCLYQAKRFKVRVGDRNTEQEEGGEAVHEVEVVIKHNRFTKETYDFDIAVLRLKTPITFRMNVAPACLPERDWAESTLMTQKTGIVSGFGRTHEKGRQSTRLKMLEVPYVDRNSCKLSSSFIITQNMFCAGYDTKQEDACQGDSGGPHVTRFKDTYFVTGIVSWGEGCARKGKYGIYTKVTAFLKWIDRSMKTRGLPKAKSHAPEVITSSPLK", "assay": "Inhibition of factor 10a at 250 uM"}, "[7]": {"species_on_record": "Homo sapiens", "assay": "Selectivity index, ratio of IC50 for human thrombin to IC50 for human uPA", "outline": "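Selectivity index is IC50(thrombin)/IC50(uPA). Thrombin: human plasma-derived, about 5 mU, 580 µM S-2366, Tris pH 8.3. uPA: human, about 1 mU, 250 µM S-2444, 50 mM Tris pH 8.8. Both had 15 min preincubation at 37 °C, 405 nm initial rates in duplicate, and a four-parameter logistic fit.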"}, "[8]": {"target": "T3, Urokinase-type plasminogen activator (Homo sapiens, UniProt P00749)"}, "[9]": {"target": "T3, Urokinase-type plasminogen activator", "remark": "listed apart in the source"}, "[10]": {"species_on_record": "Homo sapiens", "assay": "Selectivity index, ratio of IC50 for human factor 10a to IC50 for human uPA"}, "[11]": {"target": "T2, Coagulation factor X", "assay": "Inhibition of factor 10a", "outline": "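Human factor Xa (FX activated with Russell's viper venom) at about 5 mU was preincubated with inhibitor (0–250 µM final) for 15 min at 37 °C. […] IC50 came from a four-parameter logistic fit.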"}, "[12]": {"target": "T1, Prothrombin", "assay": "Inhibition of human thrombin at 250 uM", "outline": "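Human plasma thrombin was assayed at 37 °C in Tris pH 8.3. IC50 was obtained from a four-parameter logistic fit.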"}, "[13]": {"target": "T2, Coagulation factor X", "assay": "Inhibition of factor 10a at 62 uM"}, "[14]": {"target": "T1, Prothrombin", "assay": "Inhibition of thrombin at 100 uM"}},
  "note": "Calls of active or inactive are those of the source. The rule behind the calls is not given here.",
  "data": [
    {"smiles": "N=C(N)NCCCC(NC(=O)OCc1ccccc1)P(=O)(Oc1ccccc1)Oc1ccccc1", "note": "(stereo not drawn)", "values": [
      {"measurement": "Ratio IC50", "setting": "[1]", "value": 35},
      {"measurement": "IC50", "setting": "[2]", "value": 44, "unit": "µM"},
      {"measurement": "Ratio IC50", "setting": "[3]", "value": 50},
      {"measurement": "IC50", "setting": "[4]", "value": 30, "unit": "µM"},
      {"measurement": "IC50", "setting": "[5]", "value": 0.78, "unit": "µM"},
      {"measurement": "inhibition", "setting": "[6]", "value": 70, "unit": "%"},
      {"measurement": "Ratio IC50", "setting": "[7]", "value": 0.9},
      {"measurement": "IC50", "setting": "[8]", "value": 840, "unit": "nM"},
      {"measurement": "Kapp", "setting": "[9]", "value": 100, "unit": "M⁻¹ s⁻¹"}
    ]},
    {"smiles": "N=C(N)Nc1ccc(CC(NS(=O)(=O)c2cccc3ccccc23)P(=O)(Oc2ccccc2)Oc2ccccc2)cc1", "note": "(stereo not drawn)", "values": [
      {"measurement": "Kapp", "setting": "[9]", "value": 7300, "unit": "M⁻¹ s⁻¹"}
    ]},
    {"smiles": "N=C(N)c1ccc(CCC(NC(=O)OCc2ccccc2)P(=O)(Oc2ccccc2)Oc2ccccc2)cc1", "note": "(stereo not drawn)", "values": [
      {"measurement": "Ratio IC50", "setting": "[1]", "value": 7},
      {"measurement": "Ratio IC50", "setting": "[3]", "value": 70},
      {"measurement": "Ratio IC50", "setting": "[7]", "value": 20},
      {"measurement": "Ratio IC50", "setting": "[10]", "value": 15},
      {"measurement": "Kapp", "setting": "[9]", "value": 140, "unit": "M⁻¹ s⁻¹"}
    ]},
    {"smiles": "CS(=O)(=O)NC(Cc1ccc(NC(=N)N)cc1)P(=O)(Oc1ccccc1)Oc1ccccc1", "note": "(stereo not drawn)", "values": [
      {"measurement": "IC50", "setting": "[5]", "value": 125, "unit": "µM"},
      {"measurement": "IC50", "setting": "[11]", "value": 250, "unit": "µM"},
      {"measurement": "Kapp", "setting": "[9]", "value": 140000, "unit": "M⁻¹ s⁻¹"}
    ]},
    {"smiles": "N=C(N)c1ccc(CC(NC(=O)OCc2ccccc2)P(=O)(Oc2ccccc2)Oc2ccccc2)cc1", "note": "(stereo not drawn)", "values": [
      {"measurement": "inhibition", "setting": "[6]", "value": 65, "unit": "%"},
      {"measurement": "Kapp", "setting": "[9]", "value": 2000, "unit": "M⁻¹ s⁻¹"}
    ]},
    {"smiles": "CC(=O)Nc1ccc(OP(=O)(Oc2ccc(NC(C)=O)cc2)C(Cc2ccc(NC(=N)N)cc2)NC(=O)OCc2ccccc2)cc1", "note": "(stereo not drawn)", "values": [
      {"measurement": "Ratio IC50", "setting": "[1]", "value": 200},
      {"measurement": "Ratio IC50", "setting": "[3]", "value": 1700},
      {"measurement": "Ratio IC50", "setting": "[7]", "value": 90},
      {"measurement": "Ratio IC50", "setting": "[10]", "value": 23000},
      {"measurement": "Kapp", "setting": "[9]", "value": 80000, "unit": "M⁻¹ s⁻¹"}
    ]},
    {"smiles": "CCOC(=O)NC(Cc1ccc(NC(=N)N)cc1)P(=O)(Oc1ccccc1)Oc1ccccc1", "note": "(stereo not drawn)", "values": [
      {"measurement": "Kapp", "setting": "[9]", "value": 40000, "unit": "M⁻¹ s⁻¹"}
    ]},
    {"smiles": "CC(=O)Nc1ccc(OP(=O)(Oc2ccc(NC(C)=O)cc2)C(Cc2ccc(NC(=N)N)cc2)NS(C)(=O)=O)cc1", "note": "(stereo not drawn)", "values": [
      {"measurement": "Ratio IC50", "setting": "[1]", "value": 550},
      {"measurement": "Ratio IC50", "setting": "[3]", "value": 1000},
      {"measurement": "inhibition", "setting": "[6]", "value": 55, "unit": "%"},
      {"measurement": "Ratio IC50", "setting": "[7]", "value": 700},
      {"measurement": "Kapp", "setting": "[9]", "value": 210000, "unit": "M⁻¹ s⁻¹"}
    ]},
    {"smiles": "CC(C)c1cc(C(C)C)c(S(=O)(=O)NC(Cc2ccc(NC(=N)N)cc2)P(=O)(Oc2ccccc2)Oc2ccccc2)c(C(C)C)c1", "note": "(stereo not drawn)", "values": [
      {"measurement": "Ratio IC50", "setting": "[1]", "value": 500},
      {"measurement": "Ratio IC50", "setting": "[3]", "value": 60},
      {"measurement": "inhibition", "setting": "[12]", "value": 60, "unit": "%"},
      {"measurement": "Ratio IC50", "setting": "[10]", "value": 80},
      {"measurement": "Kapp", "setting": "[9]", "value": 1600, "unit": "M⁻¹ s⁻¹"}
    ]},
    {"smiles": "N=C(N)Nc1ccc(CNC(=O)OCc2ccccc2)cc1", "values": [
      {"measurement": "Ki", "setting": "[2]", "value": "> 1000", "unit": "µM"},
      {"measurement": "Ki", "setting": "[4]", "value": "> 1000", "unit": "µM"},
      {"measurement": "Ki", "setting": "[5]", "value": "> 1", "unit": "mM"},
      {"measurement": "Ki", "setting": "[11]", "value": "> 1", "unit": "mM"}
    ]},
    {"smiles": "N=C(N)c1ccc(C(NC(=O)OCc2ccccc2)P(=O)(Oc2ccccc2)Oc2ccccc2)cc1", "note": "(stereo not drawn)", "values": [
      {"measurement": "Kapp", "setting": "[9]", "value": 43, "unit": "M⁻¹ s⁻¹"}
    ]},
    {"smiles": "C[C@H](NC(=O)[C@@H](CO)NS(=O)(=O)Cc1ccccc1)C(=O)NC(Cc1ccc(NC(=N)N)cc1)P(=O)(Oc1ccccc1)Oc1ccccc1", "note": "(stereo partly drawn)", "values": [
      {"measurement": "IC50", "setting": "[11]", "value": 33.5, "unit": "µM"},
      {"measurement": "IC50", "setting": "[8]", "value": 4, "unit": "nM"}
    ]},
    {"smiles": "N=C(N)Nc1ccc(CC(NC(=O)OCc2ccccc2)P(=O)(Oc2ccccc2)Oc2ccccc2)cc1", "note": "(stereo not drawn)", "values": [
      {"measurement": "Kapp", "setting": "[9]", "value": 42000, "unit": "M⁻¹ s⁻¹"}
    ]},
    {"smiles": "CC(=O)NC(Cc1ccc(NC(=N)N)cc1)P(=O)(Oc1ccccc1)Oc1ccccc1", "note": "(stereo not drawn)", "values": [
      {"measurement": "IC50", "setting": "[8]", "value": 7.2, "unit": "nM"},
      {"measurement": "Kapp", "setting": "[9]", "value": "1.4e+06", "unit": "M⁻¹ s⁻¹"}
    ]},
    {"smiles": "N=C(N)Nc1ccc(CC(NS(=O)(=O)Cc2ccccc2)P(=O)(Oc2ccccc2)Oc2ccccc2)cc1", "note": "(stereo not drawn)", "values": [
      {"measurement": "inhibition", "setting": "[13]", "value": 59, "unit": "%"},
      {"measurement": "Kapp", "setting": "[9]", "value": 19000, "unit": "M⁻¹ s⁻¹"}
    ]},
    {"smiles": "N=C(N)Nc1ccc(CC(NC(=O)c2ccccc2)P(=O)(Oc2ccccc2)Oc2ccccc2)cc1", "note": "(stereo not drawn)", "values": [
      {"measurement": "Kapp", "setting": "[9]", "value": 2400, "unit": "M⁻¹ s⁻¹"}
    ]},
    {"smiles": "C[C@H](NC(=O)[C@@H](CO)NS(=O)(=O)Cc1ccccc1)C(=O)NCc1ccc(NC(=N)N)cc1", "values": [
      {"measurement": "Activity", "setting": "[14]", "value": "inactive"},
      {"measurement": "Ki", "setting": "[2]", "value": "> 2.5", "unit": "µM"},
      {"measurement": "Ki", "setting": "[4]", "value": 40, "unit": "µM"},
      {"measurement": "Ki", "setting": "[8]", "value": 16, "unit": "nM"}
    ]}
  ]
}
